Results on 14 compounds are retold here after ChEMBL document CHEMBL4699416, “Allocolchicinoids bearing a Michael acceptor fragment for possible irreversible binding of tubulin” (RSC Med Chem, 2020).

The structures appear in SMILES notation. pIC50: −log10 of the molar value. Active and inactive are the calls of the source. The rule behind the calls is not given here.

For series [1], the system named is COLO357. In words: Cytotoxicity against human COLO-357 cells assessed as inhibition of cell growth incubated for 72 hrs by MTT assay. In kind it is functional, cell-based. The settings on record: COLO357, 72 h. The essentials:
(§1)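 Cells in DMEM with 10% FCS, seeded 24 h before assay at 3 × 10^5 cells per mL and incubated overnight. DMSO stocks (20 mM) diluted to 20 μM–0.1 nM and added to cells for 72 h, with untreated controls. MTT added for the last 6 h, formazan dissolved in DMSO, OD read at 540 nm.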
On the technique in general: Formazan colour is commonly taken as a measure of viable cells.

The test system of another series is BXPC-3. In words: Cytotoxicity against human BxPC-3 cells assessed as inhibition of cell growth incubated for 72 hrs by MTT assay. In kind it is functional, cell-based. To be noted: BXPC-3, 72 h. The essentials:
as §1

The subject of the next series is HaCaT. As to the kind of experiment: Cytotoxicity against human HaCaT cells assessed as inhibition of cell growth incubated for 72 hrs by MTT assay. In kind it is functional, cell-based. An outline of the steps: as §1
The next series concerns HEK293. As to the kind of experiment: Cytotoxicity against human HEK293 cells assessed as inhibition of cell growth incubated for 72 hrs by MTT assay. To be noted: HEK293, 72 h. In kind it is functional, cell-based. An outline of the steps: as §1
Series [2] deals with COLO357. In words: Induction of cell cycle arrest in human COLO357 cells assessed as G2/M phase at 5 uM incubated for 72 hrs by propidium iodide staining based flow cytometry analysis (reference value: 7.2 %). In kind it is functional. (In general: A flow cytometer gives signals particle by particle.)
Series [3] deals with COLO357. In words: Induction of cell cycle arrest in human COLO357 cells assessed as G1 phase at 5 uM incubated for 72 hrs by propidium iodide staining based flow cytometry analysis (reference value: 91.1 %). In kind it is functional.
The test system of series [4] is COLO357. In words: Induction of apoptosis in human COLO357 cells at 5 uM incubated for 72 hrs by propidium iodide staining based flow cytometry analysis (reference value: 0.3 %). In kind it is functional.
For series [5], the system named is COLO357. In words: Induction of mitotic arrest in human COLO357 cells assessed as disruption of mitotic spindle arrangement at 5 uM incubated for 72 hrs by immunofluorescence based confocal microscopic analysis. In kind it is functional, cell-based. An outline of the steps:
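COLO-357 cells (10^5 per coverslip) grown overnight, then exposed to 5 μM in complete medium for 72 h. Fixed in 1% paraformaldehyde and permeabilized with 0.1% Triton X100 in PBS. Stained with anti-β-tubulin antibody and AlexaFluor555 anti-mouse IgG, nuclei with Hoechst 33342, then imaged by confocal microscopy.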

Series [6] can be described thus: Toxicity in iv dosed C57BL/6 mouse assessed as lethal dose measured after 40 to 48 hrs. In kind it is organism-based. The settings on record: in vivo, time 40-48 hrs; for LD50: C57BL/6, mouse; for LD100: mouse. An outline of the steps: (§2)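 Acute toxicity in C57BL/6 mice, 6–8 weeks old, 10 per group. Each mouse got one intravenous dose of 4, 7, 10 or 13 mg kg–1. The dose range was set in preliminary experiments. Signs of toxicity (ruffled fur, poor mobility, lower body temperature) and lethality were recorded at 24 h and 48 h after injection. Survivors at 48 h were followed for 1 week. LD50 and LD100 were derived.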

Series [7] in a line: Induction of cell cycle arrest in […] L929 cells assessed as G2/M phase at 5 uM incubated for 72 hrs by propidium iodide staining based flow cytometry analysis (reference value: 8 %). In kind it is functional.
Series [8] in a line: Induction of cell cycle arrest in […] L929 cells assessed as G1 phase at 5 uM incubated for 72 hrs by propidium iodide staining based flow cytometry analysis (reference value: 91 %). In kind it is functional.
A short description of series [9]: Induction of apoptosis in […] L929 cells at 5 uM incubated for 72 hrs by propidium iodide staining based flow cytometry analysis (reference value: 1.2 %). In kind it is functional.
A short description of series [10]: Toxicity in iv dosed C57BL/6 mouse assessed as lethal dose measured after 24 hrs. In kind it is organism-based. The settings on record: in vivo. The essentials:
as §2

Series [11] in a line: Inhibition of lamb brain tubulin polymerization assessed as reduction in microtubule formation incubated for 40 mins by spectrophotometric analysis. In kind it is tissue-based, Ovis aries.

A word on the pIC50: it is −log10 of the IC50, conventionally taken in molar units. One may read the LD50 as the dose expected to kill half of the subjects tested.

On to `C=CC(=O)OCC(=O)N[C@H]1CCc2cc(OC)c(OC)c(OC)c2-c2ccc(C(=O)OC)cc21`, for which the pIC50 in the series with COLO357 [1], in the series with BXPC-3, in the series on HaCaT and with HEK293 was 7.80 each time.
Turning to `COC(=O)c1ccc2c(c1)[C@@H](NC(=O)COC(=O)C=C(C)C)CCc1cc(OC)c(OC)c(OC)c1-2`, the pIC50 with COLO357 [1] is 7.80; in the series on BXPC-3, 8.52; in the series with HaCaT, 8.52; in the series on HEK293, 7.80.
Regarding `C/C=C/C=C/C(=O)OCC(=O)N[C@H]1CCc2cc(OC)c(OC)c(OC)c2-c2cc3cc(COC(C)=O)oc3cc21`, the pIC50 was 7.80 in the series on COLO357 [1], 7.80 in the series with BXPC-3, 9.22 in the series with HaCaT and 8.52 in the series with HEK293.
On to `C/C=C/C(=O)OCC(=O)N[C@H]1CCc2cc(OC)c(OC)c(OC)c2-c2ccc(C(=O)OC)cc21`, for which the pIC50 with COLO357 [1] is 7.80; in the series on BXPC-3 it was 7.80; in the series with HaCaT, 8.52; in the series on HEK293, 8.52. Further, the Activity in the series with COLO357 [2] stood at 60%; with COLO357 [3] it was 32%; in the series with COLO357 [4], 9.3%. In addition, the result in the series with COLO357 [5] was Active. For the same compound, the LD50 in series [6] was 6.5 mg/kg. Also, the LD100 in series [6] was 9.8 mg/kg.
Consider `COC(=O)c1ccc2c(c1)[C@@H](NC(=O)COC(=O)CC(C)SC[C@@H](NC(C)=O)C(=O)OC)CCc1cc(OC)c(OC)c(OC)c1-2` (mixture of isomers), for which the pIC50 was 7.10 in the series on COLO357 [1], 7.80 in the series on BXPC-3, 7.80 in the series with HaCaT and 7.80 in the series on HEK293.
For `COc1cc2c(c(OC)c1OC)-c1ccc(OC)c(=O)cc1[C@@H](NC(C)=O)CC2` [COLCHICINE], the negative logarithm of the IC50 (pIC50) in the series with COLO357 [1] is 7.80; in the series with BXPC-3, 7.80; in the series on HaCaT it was 8.52; in the series on HEK293 it was 7.80. Also, the Activity came to 61% with COLO357 [2]; 33% in the series with COLO357 [3]; 10% with COLO357 [4]; 74% in [7]; 30% in series [8]; 3% in series [9]. Besides, the outcome with COLO357 [5] was Active. In addition, the LD50 in [6] stood at 8.5 mg/kg. In addition, the LD100 in [6] was determined as 10.9 mg/kg.
With `C/C=C/C=C/C(=O)NCC(=O)N[C@H]1CCc2cc(OC)c(OC)c(OC)c2-c2cc3cc(CO)oc3cc21`, the pIC50 in the series with COLO357 [1], in the series on BXPC-3, with HaCaT and in the series with HEK293 was 6.40 in each case.
Take `COC(=O)c1ccc2c(c1)[C@@H](NC(=O)COC(=O)/C=C/C(F)(F)F)CCc1cc(OC)c(OC)c(OC)c1-2`: the pIC50 with COLO357 [1], with BXPC-3, in the series on HaCaT and with HEK293 was 7.80 each time.
`C=CC(=O)NCC(=O)N[C@H]1CCc2cc(OC)c(OC)c(OC)c2-c2ccc(C(=O)OC)cc21`: the negative logarithm of the IC50 (pIC50) is 6.40 in the series with COLO357 [1], 7.10 with BXPC-3, 7.10 in the series on HaCaT and 6.40 in the series on HEK293.
In the case of `COC(=O)c1ccc2c(c1)[C@@H](NC(=O)CNC(=O)C=C(C)C)CCc1cc(OC)c(OC)c(OC)c1-2`, the negative-log IC50 (pIC50) with COLO357 [1] is 7.10; in the series with BXPC-3, 7.80; in the series with HaCaT, 7.80; in the series on HEK293, 7.80.
Consider `C/C=C/C=C/C(=O)NCC(=O)N[C@H]1CCc2cc(OC)c(OC)c(OC)c2-c2ccc(C(=O)OC)cc21`, for which the pIC50 in the series on COLO357 [1] is 7.80; in the series with BXPC-3 it was 8.52; in the series on HaCaT, 8.52; with HEK293 it was 7.80.
As for `C/C=C/C=C/C(=O)OCC(=O)N[C@H]1CCc2cc(OC)c(OC)c(OC)c2-c2ccc(C(=O)OC)cc21`, the pIC50 in the series on COLO357 [1] is 8.52; in the series on BXPC-3 it was 8.52; in the series on HaCaT, 9.22; with HEK293, 8.52; in [11] it was 5.17. Also, the Activity is reported as 61% in series [7], 40% in series [8] and 5.6% in series [9]. Also, the result with COLO357 [5] was Active. In series [10] (C57BL/6, mouse), the LD50 at 24 h amounted to 6.1 mg/kg. In addition, in [10] (mouse, 24 h), the LD100 was found to be 8.4 mg/kg.
As to `COC(=O)c1ccc2c(c1)[C@@H](NC(=O)CNC(=O)/C=C/C(F)(F)F)CCc1cc(OC)c(OC)c(OC)c1-2`, the pIC50 in the series with COLO357 [1] was 7.10; in the series with BXPC-3 it was 7.80; in the series with HaCaT it was 7.80; in the series with HEK293, 7.10.
With `C/C=C/C(=O)NCC(=O)N[C@H]1CCc2cc(OC)c(OC)c(OC)c2-c2ccc(C(=O)OC)cc21`, the pIC50 with COLO357 [1], with BXPC-3, in the series on HaCaT and with HEK293 was 7.10 throughout.
